Bioassay records from PubChem BioAssay.
Sampled rows, rich in hits. Any-hit rate of the full collection: about 2.9%.
UBC13 inh = UBC13 polyubiquitin chain formation inhibitors, primary screen, biochemical, TR-FRET, uHTS. AID 485273, 2010. 330,000 compounds, 0.47% hits. inhibition, % at 20 µM; in the data active = inhibition above about 45%, passing the limit was not always enough
Target sequence (P61088 whole entry, looked up): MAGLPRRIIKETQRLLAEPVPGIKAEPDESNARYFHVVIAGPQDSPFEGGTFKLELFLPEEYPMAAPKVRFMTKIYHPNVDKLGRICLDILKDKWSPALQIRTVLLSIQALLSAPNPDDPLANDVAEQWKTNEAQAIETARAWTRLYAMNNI
Apaf1 inhib = inhibitors of human Apaf-1 apoptosome, primary screen, biochemical, DEVD-Rh110 fluorescence, uHTS; Apoptotic protease-activating factor 1 (Homo sapiens), O14727; reconstituted apoptosome caspase-3 activity; inhibition, % at 20 µM; 330,000 compounds, 0.71% hits; AID 489030, 2010; active = inhibition of at least 40% at 20 µM;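 note: plate controls were DMSO wells for no effect and DEVD-CHO caspase inhibitor wells for full effect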
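Material: cell-free apoptosome with Apaf-1, procaspase-3 and caspase-9; Buffer or medium: Hepes pH 7.5 with detergent and BSA; Reagent: cytochrome c trigger plus (Z-DEVD)2-Rh110 caspase-3 substrate; Times: compound with Apaf-1, dATP, procaspase-3 30 min, then 50 min reaction, room temperature; Technique: Rh110 fluorescence intensity.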
MEKK3 PB1 HTS = modulators of MEKK3-MEK5 PB1 binding, primary screen, biochemical, wildtype MEKK3, multiplex bead flow cytometry, Alexa488-MEK5; Mitogen-activated protein kinase kinase kinase 3 (Homo sapiens), Q99759; bead-based flow cytometry, Alexa488-MEK5 binding to MEKK3; actives lie on both sides; 0 = blocked by unlabeled MEK5, 100 = vehicle; binding response (% of control), % at 10 µM; 290,000 compounds, 1.4% hits; AID 1529, 2009;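 active = binding response more than 3 SD above or below the average of its plate-row segment, actives on both sides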;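 note: Alexa488 bead fluorescence after subtracting the streptavidin-only scavenger bead signal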
MEKK2wt PB1 HTS = modulators of MEK5 binding to wildtype MEKK2, primary screen, biochemical, multiplex bead flow cytometry, Alexa488-MEK5 | binding response (% of control), % at 10 µM | 290,000 compounds, 1.1% hits | Alexa488-MEK5 binding to MEKK2 WT; actives lie on both sides; in the data active = binding response below about 67% or above about 130%
MEKK2mut PB1 HTS = MEK5 binding signal on mutant MEKK2 PB1, primary screen, biochemical, multiplex bead flow cytometry, Alexa488-MEK5 | Alexa488-MEK5 binding to MEKK2 mutant | percent response, % at 10 µM | 290,000 compounds, 0.35% hits; in the data active = percent response above about 24%, passing the limit was not always enough
Casp3 counter = CASP3 inhibitor validation, counterassay for project on UBE2N polyubiquitination blockers, biochemical, one dose; shares compounds with UBC13 inh; Recombinant caspase-3, Caspase-Glo 3/7 luminescence, 60 min; inhibition, % at 20 µM; 1,400 compounds, 4% hits; AID 488856, 2010;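 active = mean inhibition across replicates above about 26%, limit read from the data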;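 note: plate controls were DMSO with caspase-3 for no effect and DMSO wells lacking enzyme for full effect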
Target sequence (P42574 whole entry, looked up): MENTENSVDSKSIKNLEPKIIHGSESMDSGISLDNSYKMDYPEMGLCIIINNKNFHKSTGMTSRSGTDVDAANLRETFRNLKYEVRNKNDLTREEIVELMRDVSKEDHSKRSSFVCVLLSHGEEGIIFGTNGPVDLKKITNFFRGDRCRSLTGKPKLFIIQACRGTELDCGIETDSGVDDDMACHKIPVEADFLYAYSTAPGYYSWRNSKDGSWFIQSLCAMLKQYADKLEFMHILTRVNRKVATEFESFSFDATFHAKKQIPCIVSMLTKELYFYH
UBC13 conf = UBC13 polyubiquitination inhibitors, single-point retest, confirmation, biochemical, TR-FRET, single concentration. shares compounds with UBC13 inh. inhibition, % at 10 µM. 1,400 compounds, 68% hits; in the data active = inhibition above about 45%
* = called active by the depositor; ? = inconclusive; . = no result shown.

SMILES	UBC13 inh	Apaf1 inhib	MEKK3 PB1 HTS	MEKK2wt PB1 HTS	MEKK2mut PB1 HTS	Casp3 counter	UBC13 conf
O=C(COC(=O)[C@@H]1CC(O)CN1S(=O)(=O)c1ccc2c(c1)OCCO2)NCc1ccc(F)cc1 (some centres undefined)	-14	8	103	96	5	.	.
Cc1cccc2c1c(N=NC(N)=S)c(O)n2C1OC(CO)C(O)C(O)C1O (centres undefined)	67*	-18	108	112	8	5	97*
Cc1ncc(CO)c(/C=N/NC(=S)Nc2cccc(Cl)c2)c1O	22	-8	101	93	-1	.	.
Cc1ccc(O)c(CNCCNCc2cc(C)ccc2O)c1	50*	28	.	.	.	0	52*
CC(=O)n1cc([C@H]2C=C(C(=O)Nc3ccccc3)O[C@@H](OCCCCO)C2)c2ccccc21	69*	13	89	84	3	2	45
COC(=O)Cc1cc(=O)[nH]c(Nc2nc3ccccc3o2)n1	58*	5	93	97	-4	18	73*
O=C(CN1C(=O)NC2(CCCC2)C1=O)NCCC1=CCCCC1	97*	-11	101	100	16	-1	6
COc1ccc(-n2nc(C(=O)NCc3cc(OC)ccc3OC)c3c4ccccc4n(C)c3c2=O)cc1	47*	-11	85	82	-13	2	?
CNC(=S)N/N=C1\C(=O)c2cccc3cccc1c23	2	0	95	99	-3	.	.
Oc1ccccc1C1CC(c2cccs2)=NC(c2cccc(Br)c2)N1 (centres undefined)	-9	10	98	94	-8	.	.
COc1ccc(CNC(=O)c2ccc(N3CCC4(CC3)CC(c3ccc(Cl)cc3)=NO4)c(N)c2)cc1	-4	3	89	93	-4	.	.
NC(=S)N=Nc1c(O)n(Cc2ccc(Br)cc2)c2ccccc12	46*	11	101	94	-2	-2	38
Cc1cc(-c2cc(C(=O)NCc3ccccc3)on2)nc(NCC2CC2)n1	13	5	108	96	6	.	.
O=C(C1=C[C@@H](c2coc3ccccc3c2=O)C[C@@H](OCc2ccc(CO)cc2)O1)N1CCN(Cc2ccc3c(c2)OCO3)CC1	76*	22	94	103	2	-1	57*
COc1cccc(/C=N/NC(=O)CCc2c(C)n[nH]c2C)c1O	12	-9	99	97	11	.	.
Clc1ccc2c(c1)CNc1c(ncnc1N1CCOCC1)O2	50*	-9	102	106	11	-2	41
O=C(NNC(=O)c1cc2cc(OC(F)(F)F)ccc2[nH]1)c1cccc(C(F)(F)F)c1	-2	-11	101	95	-3	.	.
COc1ccccc1NC(=O)CN1CCC(n2nnc3cc(F)ccc32)CC1	70*	11	103	106	-2	-3	69*
O=c1c(Cl)c(NCCCO)cnn1-c1nc2ccccc2[nH]1	91*	-20	98	96	2	93*	110*
CCc1ccc(-c2cc3c(=O)n(CC(=O)NCCCN4CCC(Cc5ccccc5)CC4)nc(C)n3n2)cc1	60*	25	110	203*	29*	1	86*
C/C=C(\C)C(=O)NCCN1C2=NC[C@@H](C)N2C[C@H]1Cc1ccc(O)cc1	4	-4	102	111	9	.	.
CN(CCNC(=O)CCCOc1cc(=O)n(C)c2ccccc12)Cc1ccccc1	51*	7	101	105	-12	4	68*
CC(=O)Nc1ccc(S(=O)(=O)NNC(=O)C(=O)NNc2ccccn2)cc1	58*	-12	106	98	2	3	95*
NCCCC[C@@H]1NC(=O)c2cc([N+](=O)[O-])cc(I)c2SC[C@@H](C(N)=O)NC(=O)[C@H](Cc2ccc(O)cc2)NC1=O	59*	6	99	116	10	0	81*
